The results in this text go back to ChEMBL document CHEMBL1129380, “Synthesis, activity, and molecular modeling of a new series of tricyclic pyridazinones as selective aldose reductase inhibitors” (J Med Chem, 1996).

What is called IC50 is the point on the concentration scale where inhibition reaches its midpoint. Usually inhibition stands for the drop in the measured response relative to a control, in per cent. In general, Inhibition refers to the relative decrease from the control value, in per cent.

Assay [1] concerns the target Sorbitol dehydrogenase (Ovis aries) (UniProt P07846). The experiment in a line: Inhibition of sorbitol dehydrogenase from sheep liver (40 U/mg of protein).
For assay [2], the target named is Aldo-keto reductase family 1 member B1 (Bos taurus, UniProt P16116). Nature of the assay: (§1) Evaluated for inhibition of Aldose reductase 2. The essentials: (§2)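 Calf lens ALR2, partially purified by DE-52 (6.5 mU/mg), at 3.5 mU/mL. Assay at 37 °C with 4.7 mM D,L-glyceraldehyde and 0.11 mM NADPH in 0.25 M sodium phosphate, pH 6.8, with 0.38 M ammonium sulfate. Inhibitor in DMSO (1% final). A340 decrease corrected by a no-substrate blank.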

The species named for another assay is Bos taurus. Nature of the assay: Inhibition of Aldehyde reductase 1. Set-up: concentration or dose not given beside the values. The settings on record: concentration not given here. In outline:
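Partially purified bovine kidney ALR1 (ammonium sulfate fractionation plus DEAE-52 batch step, 11.3 mU/mg), at 3.5 mU/mL. Assay at 37 °C with 20 mM D-glucuronate and 0.12 mM NADPH in 0.1 M sodium phosphate, pH 7.2. Inhibitor added in DMSO, kept at 1%. NADPH oxidation read at 340 nm against a substrate-free blank. IC50 from the log dose–inhibition curve, duplicates.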

Assay [3] deals with Sorbitol dehydrogenase (Ovis aries) (UniProt P07846). The experiment in a line: Inhibition of sorbitol dehydrogenase from sheep liver (40 U/mg of protein). To be noted: concentration not given here.
In assay [4] the target is Aldo-keto reductase family 1 member B1 (Bos taurus) (UniProt P16116). The assay is described as §1. The essentials:
as §2

In assay [5] the target is T1, Glutathione reductase, mitochondrial (Homo sapiens) (UniProt P00390).
T1 sequence (whole entry): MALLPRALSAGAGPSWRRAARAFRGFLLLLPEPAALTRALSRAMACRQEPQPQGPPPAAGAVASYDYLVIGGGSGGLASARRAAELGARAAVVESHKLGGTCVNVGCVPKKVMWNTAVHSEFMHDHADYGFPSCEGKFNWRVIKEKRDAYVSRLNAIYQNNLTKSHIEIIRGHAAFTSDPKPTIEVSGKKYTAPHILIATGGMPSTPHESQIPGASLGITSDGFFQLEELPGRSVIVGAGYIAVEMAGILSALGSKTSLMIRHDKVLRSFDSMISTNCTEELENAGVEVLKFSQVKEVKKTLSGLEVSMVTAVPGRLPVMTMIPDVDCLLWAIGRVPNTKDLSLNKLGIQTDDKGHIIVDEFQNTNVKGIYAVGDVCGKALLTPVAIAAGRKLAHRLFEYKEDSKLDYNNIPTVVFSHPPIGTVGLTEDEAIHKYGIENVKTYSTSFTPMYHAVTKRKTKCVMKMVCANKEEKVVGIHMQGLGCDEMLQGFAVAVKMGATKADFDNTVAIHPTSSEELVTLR
The experiment in a line: Inhibition of glutathione reductase at 138 uM. To be noted: Saccharomyces cerevisiae.

In assay [6] the target is T2, Glutathione reductase, mitochondrial (Homo sapiens, UniProt P00390).
T2 sequence (P00390 whole entry): T1 sequence (whole entry)
The experiment in a line: (§3) Inhibition of glutathione reductase. More on the design: species or system Saccharomyces cerevisiae.

Assay [7] deals with T1, Glutathione reductase, mitochondrial (Homo sapiens). Described as §3. To be noted: Saccharomyces cerevisiae; concentration not given here.
For assay [8] the target is unchanged. Nature of the assay: Inhibition of glutathione reductase at 149 uM. The settings on record: Saccharomyces cerevisiae.

Sequence of Sorbitol dehydrogenase (Ovis aries) (P07846 whole entry, looked up): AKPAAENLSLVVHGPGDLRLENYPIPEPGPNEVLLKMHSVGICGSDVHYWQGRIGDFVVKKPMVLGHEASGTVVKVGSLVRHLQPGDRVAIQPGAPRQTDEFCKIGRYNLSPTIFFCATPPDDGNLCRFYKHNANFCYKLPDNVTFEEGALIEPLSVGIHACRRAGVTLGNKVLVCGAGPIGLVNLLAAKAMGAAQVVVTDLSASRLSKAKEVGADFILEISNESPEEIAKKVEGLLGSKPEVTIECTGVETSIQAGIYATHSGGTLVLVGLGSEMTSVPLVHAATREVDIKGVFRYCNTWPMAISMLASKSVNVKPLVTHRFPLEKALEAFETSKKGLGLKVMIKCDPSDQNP

For the compound `COc1cc2c(cc1OC)-c1nn(CC(=O)O)c(=O)cc1CC2`, the 50% inhibitory concentration (IC50) result in assay [1] was “No inhibition”; in [2], 114 µM. In addition, in the assay listed under Bos taurus, the inhibition is 11.3%.
For the compound `Cc1cc(C)c2c(c1)C1=NN(CC(=O)O)C(=O)CC1CC2` (stereo unspecified), in assay [2], the IC50 was determined as 63.5 µM. The compound further came in with an inhibition in the assay filed under Bos taurus of 21.8%.
`COc1ccc2c(C(=S)N(C)CC(=O)O)cccc2c1C(F)(F)F` [TOLRESTAT] came in with an inhibition in [3] of 16.4%.
Consider `O=C(O)c1c2c(n[nH]c1=O)-c1ccccc1CCC2`, for which the inhibition is 6.8% in the assay filed under Bos taurus and 13.2% in assay [4].
As for `O=C(O)c1c(O)nnc2c1CCc1ccccc1-2`, the IC50 result in [1] is recorded as “No inhibition”. Also, the values for the inhibition (in the assay listed under Bos taurus; in [4]) were 8.3% and 9.9%, respectively.
`COc1cc2c(cc1OC)-c1nn(CCC(=O)O)c(=O)cc1CC2`: the IC50 entry in assay [1] was “No inhibition”; in [2] it was 162 µM. In the assay listed under Bos taurus, the inhibition amounted to 8%.
Regarding `O=C(O)Cn1nc2c(c(C(=O)O)c1=O)CCCc1ccccc1-2`, the figures for the inhibition (in the assay listed under Bos taurus; in [4]) were 10.3% and 12.1%, respectively.
In the case of `O=C(O)CCCn1nc2c(cc1=O)CCc1ccccc1-2`, the concentration for half-maximal inhibition (IC50) entry was “No inhibition” in assay [1] and 11.4 µM in assay [2].
Compound `O=C(O)Cn1nc2c(cc1=O)CCc1ccccc1-2` had an inhibition in [5] of 4.2%. Besides, the half-maximal inhibitory concentration (IC50) result was “No inhibition” in assay [1] and 12.6 µM in assay [2].
In [6], `O=C(O)c1c2c(n[nH]c1=O)-c1ccccc1CC2` registered an Inhibition of 18.9%.
`O=C1NC(=O)[C@@]2(CCOc3ccc(F)cc32)N1` [SORBINIL]: the IC50 entry in assay [1] is “No inhibition”.
In the case of `Cc1cc(C)c2c(c1)-c1nn(CCCC(=O)O)c(=O)cc1CC2`, the IC50 result is “No inhibition” in assay [1] and 17.4 µM in assay [2]. Moreover, in the assay filed under Bos taurus, the inhibition was 22.1%.
`Cc1cc(C)c2c(c1)-c1nn(CC(=O)O)c(=O)cc1CC2`: the results for the IC50 result in [1] and in [2] were “No inhibition” and 6.44 µM, respectively.
Consider `COc1cc2c(cc1OC)-c1nn(CCCC(=O)O)c(=O)cc1CC2`, for which the concentration for half-maximal inhibition (IC50) entry in assay [1] is “No inhibition”; in assay [2], 7.56 µM. The compound further returned an inhibition in the assay filed under Bos taurus of 10.1%.
Take `O=C(O)c1c(O)nnc2c1Cc1ccccc1-2`: the concentration for half-maximal inhibition (IC50) entry in assay [1] is listed as “No inhibition”. The Inhibition in assay [6] was found to be 12.3%. Also, the inhibition in the assay listed under Bos taurus came out at 0%; in assay [4] it was 5.3%.
Consider `O=C(O)CCn1nc2c(cc1=O)CCc1ccccc1-2`, for which the IC50 result in assay [1] is “No inhibition”; in assay [2], 133 µM. In the assay listed under Bos taurus, this compound came in with an inhibition of 32.7%.
`O=C(O)Cn1nc2c(c(C(=O)O)c1=O)Cc1ccccc1-2`: the inhibition in assay [7] was found to be 22.3%; in assay [4], 32.4%. The half-maximal inhibitory concentration (IC50) entry in [1] is “No inhibition”.
For `COc1cc2c(cc1OC)-c1nn(CC(=O)O)c(=O)cc1C2`, the inhibition in assay [8] stood at 11.2%; in the assay listed under Bos taurus it was 44.1%. Also, the values for the IC50 result in assay [1] and in assay [2] were “No inhibition” and 26.4 µM, respectively.
For `Cc1cc(C)c2c(c1)-c1nn(CCC(=O)O)c(=O)cc1CC2`, the half-inhibitory concentration (IC50) entry in assay [1] was “No inhibition”; in [2], 51.5 µM.
Take `O=C(O)Cn1nc2c(cc1=O)CCCc1ccccc1-2`: the IC50 entry in assay [1] was “No inhibition”; in assay [2], 76.2 µM. In addition, the inhibition in the assay filed under Bos taurus stood at 15.1%.
In the case of `O=C(O)Cn1nc2c(c(C(=O)O)c1=O)CCc1ccccc1-2`, the inhibition in assay [7] turned out to be 23.7%. Moreover, the IC50 entry in assay [1] is “No inhibition”; in assay [2], 33 µM.
Take `O=C(O)Cn1nc2c(cc1=O)Cc1ccccc1-2`: the inhibition in [7] was determined as 9.4%; in [4], 35.8%. Also, the IC50 result in assay [1] was “No inhibition”.
